pIC50: −log10 of the molar value. The source made the active and inactive calls. No cut-off for these calls is given here.
Tests used:
T98G = assay: Antiproliferative activity against human T98G cells after 72 hrs by MTT assay; assay type: functional, cell-based
How it was run: (§1)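 MTT assay: cells in RPMI 1640 with 10% heat-inactivated FCS at 37 °C and 5% CO2 were seeded 24 h before treatment. They were exposed 72 h to compound at 0.01–100 μM, with DMSO as solvent.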

[1] = Selectivity index, ratio of IC50 for mouse astrocytes to IC50 for human U373 cells
[2] = target: T1, NAD-dependent protein deacetylase sirtuin-1 (Homo sapiens, UniProt Q96EB6); assay: Inhibition of N-terminal His-tagged recombinant human SIRT-1 expressed in Escherichia coli using Fluor-de-Lys-SIRT1 as substrate after 15 mins by fluorescence assay
T1 sequence (Q96EB6 whole entry): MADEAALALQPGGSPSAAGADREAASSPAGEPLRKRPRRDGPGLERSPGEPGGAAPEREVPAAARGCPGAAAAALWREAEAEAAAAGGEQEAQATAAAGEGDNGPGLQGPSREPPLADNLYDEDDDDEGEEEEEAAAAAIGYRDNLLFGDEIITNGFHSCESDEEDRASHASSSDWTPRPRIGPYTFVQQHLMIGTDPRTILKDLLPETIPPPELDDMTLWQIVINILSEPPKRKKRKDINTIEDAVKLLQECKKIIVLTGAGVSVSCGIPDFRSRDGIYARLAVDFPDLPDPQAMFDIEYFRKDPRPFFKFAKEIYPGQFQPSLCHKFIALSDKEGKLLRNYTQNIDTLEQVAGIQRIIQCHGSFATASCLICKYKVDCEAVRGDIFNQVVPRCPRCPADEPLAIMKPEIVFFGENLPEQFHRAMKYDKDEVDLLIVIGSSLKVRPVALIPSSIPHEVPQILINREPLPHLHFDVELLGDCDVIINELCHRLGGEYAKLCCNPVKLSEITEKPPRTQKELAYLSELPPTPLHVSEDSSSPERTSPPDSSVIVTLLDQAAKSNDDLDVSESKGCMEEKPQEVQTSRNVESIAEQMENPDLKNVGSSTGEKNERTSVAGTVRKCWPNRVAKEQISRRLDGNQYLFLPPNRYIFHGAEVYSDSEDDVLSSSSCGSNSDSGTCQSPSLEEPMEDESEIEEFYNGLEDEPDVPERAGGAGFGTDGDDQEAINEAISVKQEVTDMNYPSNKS

[3] = target: Histone deacetylase 3 (Homo sapiens) (UniProt O15379); assay: Inhibition of His-tagged recombinant human HDAC3 expressed in baculovirus infected insect cells at 0.1 to 100 uM using Fluor-de-Lys-SIRT1 as substrate after 15 mins by fluorescence assay
[4] = target: Histone deacetylase 11 (Homo sapiens) (UniProt Q96DB2); assay: Inhibition of N-terminal His-tagged recombinant human HDAC11 expressed in baculovirus infected insect Sf9 cells at 0.1 to 100 uM using Fluor-de-Lys-SIRT1 as substrate after 15 mins by fluorescence assay
U-373MG ATCC = assay: Inhibition of 3D tumor-like growth of human U373 cells assessed as decrease in ATP level at 5 to 10 uM treated for 24 hrs measured after 96 hrs by CellTiter-Glo assay; assay type: functional, cell-based
Hs 683 [5] = assay: Inhibition of 3D tumor-like growth of human Hs683 cells assessed as decrease in ATP level at 5 to 10 uM treated for 24 hrs measured after 96 hrs by CellTiter-Glo assay; assay type: functional, cell-based
How it was run: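 Spheroids were grown from a starting suspension of 1 × 10^3 cells in 25 μL. Cells were pretreated 24 h with compound, then left untreated for 96 h. Spheroids were harvested and mixed with CellTiter-Glo 3D reagent, shaken 5 min and stabilized 25 min, then luminescence was read. Mean ± SD of three independent experiments.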

A2780cis = assay: Antiproliferative activity against human A2780cis cells after 72 hrs by MTT assay; assay type: functional, cell-based; how it was run: as §1
[6] = target: T2, NAD-dependent protein deacetylase sirtuin-1 (Homo sapiens) (UniProt Q96EB6); assay: Inhibition of SIRT1 in human U373 cells assessed as increase of histone H4 acetylation at 5 uM after 8 hrs by Western blotting method relative to control; assay type: cell-based
T2 sequence (whole entry): T1 sequence (Q96EB6 whole entry)

[7] = target: T2, NAD-dependent protein deacetylase sirtuin-1 (Homo sapiens); assay: Inhibition of SIRT1 in human Hs683 cells assessed as increase of histone H4 acetylation at 5 uM after 8 hrs by Western blotting method relative to control; assay type: cell-based
[8] = target: T3, NAD-dependent protein deacetylase sirtuin-2 (Homo sapiens) (UniProt Q8IXJ6); assay: Inhibition of SIRT2 in human U373 cells assessed as increase of alpha-tubulin acetylation at 1 uM after 8 hrs by Western blotting method relative to control; assay type: cell-based
T3 sequence (whole entry): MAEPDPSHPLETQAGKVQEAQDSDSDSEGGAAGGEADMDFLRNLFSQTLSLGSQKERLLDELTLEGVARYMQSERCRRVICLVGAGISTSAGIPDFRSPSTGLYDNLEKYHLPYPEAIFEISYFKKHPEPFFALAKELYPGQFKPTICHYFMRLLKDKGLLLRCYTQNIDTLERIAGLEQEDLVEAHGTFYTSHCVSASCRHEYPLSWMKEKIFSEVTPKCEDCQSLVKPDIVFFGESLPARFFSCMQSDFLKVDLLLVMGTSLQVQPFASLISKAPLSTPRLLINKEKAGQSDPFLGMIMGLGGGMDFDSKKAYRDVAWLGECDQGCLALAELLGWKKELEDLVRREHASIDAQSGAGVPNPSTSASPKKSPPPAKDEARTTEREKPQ

Hs 683 [9] = assay: Potency index, ratio of sirtinol IC50 to test compound IC50 for human Hs683 cells; assay type: functional
NCI-H522 = assay: Growth inhibition of human NCI-H522 cells after 48 hrs by SRB assay; assay type: functional; conditions: NCI-H522, 48 h
HT-29 = assay: Growth inhibition of human HT-29 cells after 48 hrs by SRB assay; assay type: functional; conditions: HT-29, 48 h
SF-539 = assay: Growth inhibition of human SF539 cells after 48 hrs by SRB assay; assay type: functional; conditions: SF-539, 48 h
SK-MEL-5 = assay: Growth inhibition of human SK-MEL-5 cells after 48 hrs by SRB assay; assay type: functional; conditions: SK-MEL-5, 48 h
UACC-257 = assay: Growth inhibition of human UACC257 cells after 48 hrs by SRB assay; assay type: functional; conditions: UACC-257, 48 h
786-0 = assay: Growth inhibition of human 786-0 cells after 48 hrs by SRB assay; assay type: functional; conditions: 786-0, 48 h
A498 = assay: Growth inhibition of human A498 cells after 48 hrs by SRB assay; assay type: functional; conditions: A498, 48 h
MDA-MB-231 = assay: Growth inhibition of human MDA-MB-231 cells after 48 hrs by SRB assay; assay type: functional; conditions: MDA-MB-231, 48 h
MDA-MB-468 = assay: Growth inhibition of human MDA-MB-468 cells after 48 hrs by SRB assay; assay type: functional; conditions: MDA-MB-468, 48 h

Chain of Histone deacetylase 3 (Homo sapiens) (O15379 whole entry): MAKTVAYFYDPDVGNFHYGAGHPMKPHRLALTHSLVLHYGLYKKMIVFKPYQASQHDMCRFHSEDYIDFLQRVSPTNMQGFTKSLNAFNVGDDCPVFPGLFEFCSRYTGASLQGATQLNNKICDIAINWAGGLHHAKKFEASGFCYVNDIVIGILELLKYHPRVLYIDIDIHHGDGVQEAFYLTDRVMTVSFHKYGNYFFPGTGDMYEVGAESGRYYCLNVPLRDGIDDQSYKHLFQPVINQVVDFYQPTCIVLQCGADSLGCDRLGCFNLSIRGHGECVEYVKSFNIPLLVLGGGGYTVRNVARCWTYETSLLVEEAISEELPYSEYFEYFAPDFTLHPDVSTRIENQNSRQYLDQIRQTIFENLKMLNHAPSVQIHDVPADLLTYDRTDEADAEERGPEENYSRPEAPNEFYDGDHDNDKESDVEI
Chain of Histone deacetylase 11 (Homo sapiens) (Q96DB2 whole entry): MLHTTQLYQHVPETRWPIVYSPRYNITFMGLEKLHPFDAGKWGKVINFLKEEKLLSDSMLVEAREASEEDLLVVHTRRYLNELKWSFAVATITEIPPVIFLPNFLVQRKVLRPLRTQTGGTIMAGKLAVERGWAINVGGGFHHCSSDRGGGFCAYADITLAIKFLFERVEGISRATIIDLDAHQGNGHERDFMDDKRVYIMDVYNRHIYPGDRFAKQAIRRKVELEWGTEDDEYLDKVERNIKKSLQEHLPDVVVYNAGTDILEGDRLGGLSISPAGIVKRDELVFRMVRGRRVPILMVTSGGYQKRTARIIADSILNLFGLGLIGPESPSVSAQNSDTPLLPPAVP

With CC(C)(C)OC(=O)Nc1ccc2c(c1)C(NC(=O)Nc1cccc(C#N)c1)CC(C)(C)O2 (stereo unspecified) the pIC50 (T98G) was 4.85, the “Ratio IC50” value [1] was over 10 and the pIC50 [2] was 5.21. For the same compound, the inhibition [3] was “inactive”, the inhibition [4] was “inactive” and the inhibition (U-373MG ATCC) was “Active”. The inhibition (Hs 683 [5]) was “Active”, the Activity (A2780cis) was “Active” and the fold change (FC) [6] was 1.3. For the same compound, the fold change (FC) [7] was 8.3, the fold change (FC) [8] was 0.9 and the “Ratio IC50” value (Hs 683 [9]) was 6. The GI50 (NCI-H522) was 3.24 µM, the GI50 (HT-29) was 6.92 µM and the GI50 (SF-539) was 6.61 µM. The GI50 (SK-MEL-5) was 0.427 µM, the GI50 (UACC-257) was 0.871 µM and the GI50 (786-0) was 7.59 µM. It also gave a GI50 (A498) of 7.08 µM, a GI50 (MDA-MB-231) of 4.27 µM and a GI50 (MDA-MB-468) of 0.269 µM.

Reference: ChEMBL document CHEMBL4052637, “Discovery and Characterization of R/S-N-3-Cyanophenyl-N'-(6-tert-butoxycarbonylamino-3,4-dihydro-2,2-dimethyl-2H-1-benzopyran-4-yl)urea, a New Histone Deacetylase Class III Inhibitor Exerting Antiproliferative Activity against Cancer Cell Lines” (J Med Chem, 2017)
